Experimental findings from ChEMBL document CHEMBL1123430, “Potential tumor- or organ-imaging agents. 26. Polyiodinated 2-substituted triacylglycerols as hepatographic agents” (J Med Chem, 1986) are described below.

The test system of data set [1] is Rattus norvegicus. In words: Distribution of radioactivity of radiolabeled compound in blood of female rats 5 minutes after intravenous administration. It counts as ADME, organism-based. Particulars: in vivo.
In data set [2] the test system is Rattus norvegicus. As to the kind of experiment: Distribution of radioactivity of radiolabeled compound in heart of female rats 30 minutes after intravenous administration. It counts as ADME, organism-based. Conditions: in vivo, 0.5 h.
Data set [3] relates to Rattus norvegicus. In words: Distribution of radioactivity of radiolabeled compound in blood of female rats 30 minutes after intravenous administration. Particulars: in vivo, 0.5 h. It is filed as ADME, organism-based.
The subject of data set [4] is Rattus norvegicus. In words: Distribution of radioactivity of radiolabeled compound in heart of female rats 5 minutes after intravenous administration. It is filed as ADME, organism-based. Particulars: in vivo.
The test system of data set [5] is Rattus norvegicus. In words: Distribution of radioactivity of radiolabeled compound in kidney of female rats 30 minutes after intravenous administration. It counts as ADME, organism-based. Conditions: in vivo, 0.5 h.
Data set [6] deals with Rattus norvegicus. As to the kind of experiment: Distribution of radioactivity of radiolabeled compound in kidney of female rats 5 minutes after intravenous administration. It counts as ADME, organism-based. Conditions: in vivo.
Data set [7] relates to Rattus norvegicus. In words: Distribution of radioactivity of radiolabeled compound in liver of female rats 30 minutes after intravenous administration. It is filed as ADME, organism-based. Conditions: in vivo, 0.5 h.
In data set [8] the test system is Rattus norvegicus. In words: Distribution of radioactivity of radiolabeled compound in liver of female rats 5 minutes after intravenous administration. It is filed as ADME, organism-based. Conditions: in vivo.
The subject of data set [9] is Rattus norvegicus. As to the kind of experiment: Distribution of radioactivity of radiolabeled compound in lung of female rats 30 minutes after intravenous administration. It is filed as ADME, organism-based. Conditions: in vivo, 0.5 h.
Data set [10] has as its system Rattus norvegicus. As to the kind of experiment: Distribution of radioactivity of radiolabeled compound in lung of female rats 5 minutes after intravenous administration. It is filed as ADME, organism-based. Conditions: in vivo.
Data set [11] relates to Rattus norvegicus. As to the kind of experiment: Polyacrylamide Gel Electrophoresis (PAGE) analysis of rat plasma 30 min after intravenous administration of radiolabeled compound ( below albumin). It is filed as functional, organism-based. Put shortly:
(§1)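 Gels were sectioned and counted in a γ counter. Radioactivity in each band (stacking gel, LDL, HDL, albumin, below albumin) is expressed as a percentage of the total radioactivity applied to the gel, ± SEM, n = 3-5.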

The test system of data set [12] is Rattus norvegicus. As to the kind of experiment: Polyacrylamide Gel Electrophoresis (PAGE) analysis of rat plasma 30 min after intravenous administration of radiolabeled compound in low density lipoprotein. It is filed as functional, organism-based. In a few lines:
as §1

For data set [13], the system named is Rattus norvegicus. In words: Polyacrylamide Gel Electrophoresis (PAGE) analysis of rat plasma 5 minutes after intravenous administration of radiolabeled compound (below albumin ). It counts as functional, organism-based. Put shortly:
(§2)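 ¹²⁵I-labeled compound, radioiodinated by exchange in a pivalic acid melt, solubilized in normal saline with Tween 20 and given iv to adult female Sprague–Dawley rats (200–250 g), 5–30 μCi/animal, 3–4 rats per time point. Plasma was run on polyacrylamide gels. Gels were sectioned and gamma counted. Radioactivity per band (stacking gel, LDL, HDL, albumin, below albumin) is given as % of total applied; mean ± SEM, n = 3-5.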

The subject of data set [14] is Rattus norvegicus. In words: Polyacrylamide Gel Electrophoresis (PAGE) analysis of rat plasma 5 minutes after intravenous administration of radiolabeled compound at in high density lipoprotein. It counts as functional, organism-based. In a few lines: as §2
Data set [15] relates to Rattus norvegicus. As to the kind of experiment: Polyacrylamide Gel Electrophoresis (PAGE) analysis of rat plasma 5 minutes after intravenous administration of radiolabeled compound in low-density lipoprotein. It counts as functional, organism-based. In a few lines: as §2
Data set [16] has as its system Rattus norvegicus. In words: Polyacrylamide Gel Electrophoresis (PAGE) analysis of rat plasma 5 minutes after intravenous administration of radiolabeled compound in stacking gel. It counts as functional, organism-based. In a few lines: as §2
In data set [17] the test system is Rattus norvegicus. In words: Polyacrylamide Gel Electrophoresis (PAGE) analysis of rat plasma 5 minutes after intravenous administration of radiolabeled in stacking gel. It counts as functional, organism-based. In a few lines: as §2
For data set [18], the system named is Rattus norvegicus. In words: Polyacrylamide Gel Electrophoresis (PAGE) analysis of rat plasma 30 min after intravenous administration of radiolabeled compound at in high density. It is filed as functional, organism-based. In a few lines:
as §1

Data set [19] relates to Rattus norvegicus. In words: Polyacrylamide Gel Electrophoresis (PAGE) analysis of rat plasma 30 min after intravenous administration of radiolabeled compound in albumin. It counts as functional, organism-based. In a few lines: as §1
In data set [20] the test system is Rattus norvegicus. In words: Polyacrylamide Gel Electrophoresis (PAGE) analysis of rat plasma 5 min after intravenous administration of radiolabeled compound concentration of albumin. It is filed as functional, organism-based. Put shortly: as §1
In data set [21] the test system is Rattus norvegicus. In words: Polyacrylamide Gel Electrophoresis (PAGE) analysis of rat plasma 30 minutes after intravenous administration of radiolabeled in stacking gel. It is filed as functional, organism-based. Put shortly:
as §1

Take `Nc1c(I)cc(I)c(CC(=O)O)c1I`: the Dose in [1] amounted to 5.44%; in data set [2], 0.72%; in data set [3] it was 2.41%; in data set [4], 1.09%; in data set [5], 5.82%; in data set [6], 4.62%. The Dose in data set [7] amounted to 0.5%; in data set [8], 0.87%; in data set [9] it was 1.07%; in [10], 1.49%. Further, the Concentration in data set [11] turned out to be 7; in [12] it was 0.4; in data set [13], 5.5; in [14], 15.8%; in data set [15], 1%; in data set [16] it was 1.7%. The Concentration was found to be 1.7% in data set [17], 7.3% in data set [18], 83.6 in data set [19] and 76 in data set [20].

Take `Nc1c(I)cc(I)c(CCC(=O)O)c1I`: the Dose came to 2.52% in [1]; 4.14% in [2]; 1.15% in [3]; 4% in data set [4]; 1.54% in data set [5]; 2.44% in [6]. Further, the Dose in data set [7] is on record as 0.77%; in data set [8], 1.08%; in [9], 0.45%; in data set [10] it was 1.02%. For the same compound, the Concentration is 11 in data set [21]; 10.8 in [11]; 6.9 in data set [12]; 4.1 in data set [13]; 5.3% in [14]; 2.4% in data set [15]. For the same compound, the Concentration is 4.6% in data set [16], 13.3% in data set [18], 51.5 in [19] and 83.6 in data set [20].
